TCR CD3 inh: blocks the human TCR-CD3 interaction. TAMRA-labeled TCR probe fluorescence, biochemical. inhibition, % at 9.4 µM. 360,000 compounds, 0.37% hits. AID 651800;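 also: recombinant mutant TCR 2C K166C tagged with TAMRA read by polarization; 0% = receptor in buffer alone and 100% = receptor with positive control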
SIAE inh: inhibitors of human sialic acid acetylesterase SIAE; Q9HAT2; SIAE FP-Rh probe binding, fluorescence polarization; inhibition, % at 9.66 µM; 370,000 compounds, 0.69% hits; AID 1053197;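 active = inhibition above a cutoff: mean of compounds within the control limits plus 3 SD of those, cut at about 17% in these data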;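 also: 0% = plate median of compound wells and 100% = probe without SIAE protein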
Tn7 DDE FP: disrupts Tn7 cyclic peptide binding to fibrin D-Dimer-E complex; 370,000 compounds, 0.13% hits; AID 720508; inhibition, % at 8.3 µM; FP displacement of FITC-Tn7 peptide from fibrin DD(E); 0% = median of compound wells per plate;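 active = inhibition above the mean of compounds falling within the control limits plus 3 SD of them, cut at about 14% in these data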;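 also: 0% = plate median of compound wells and 100% = 10 µM Aha-Tn7 peptide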
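Test system: human clot-derived fibrin DD(E) complex / Quantity: 2 µM final DD(E) protein / Incubation: 10 min plus 3 h, room temperature / Measured by: fluorescence polarization / Benchmarks: high control of 10 µM Aha-Tn7 peptide / Replicates: singlicate testing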
HTRA1 inh: inhibitors of human serine peptidase HTRA1; Q92743; recombinant HTRA1, FP-rhodamine activity-based probe, fluorescence polarization; inhibition, % at 5.96 µM; 340,000 compounds, 0.5% hits; in the data active = inhibition above about 36%;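 also: 0% = enzyme with DMSO and 100% = wells lacking enzyme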
Target sequence (Q92743 whole entry, looked up): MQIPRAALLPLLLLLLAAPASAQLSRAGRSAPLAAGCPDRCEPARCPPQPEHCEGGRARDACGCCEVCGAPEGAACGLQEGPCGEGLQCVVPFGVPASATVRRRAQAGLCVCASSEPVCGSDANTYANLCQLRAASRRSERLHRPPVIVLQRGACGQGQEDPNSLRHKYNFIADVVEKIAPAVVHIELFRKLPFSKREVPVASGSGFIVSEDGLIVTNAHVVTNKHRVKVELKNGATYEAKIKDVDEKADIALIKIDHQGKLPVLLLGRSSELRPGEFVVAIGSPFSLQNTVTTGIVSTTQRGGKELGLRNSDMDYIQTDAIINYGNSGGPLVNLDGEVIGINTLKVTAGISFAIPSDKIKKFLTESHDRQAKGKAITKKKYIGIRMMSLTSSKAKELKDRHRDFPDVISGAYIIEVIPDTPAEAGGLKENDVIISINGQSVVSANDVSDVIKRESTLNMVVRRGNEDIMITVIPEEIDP
DDE Tn6 FP inh: disrupts Tn6 cyclic peptide binding to fibrin D-Dimer-E complex | Fibrin DD(E) TRITC-Tn6 fluorescence polarization displacement | inhibition, % at 8.3 µM | AID 720509 | 370,000 compounds, 0.21% hits;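 active = inhibition above a per-campaign cutoff: mean of compounds within control limits plus 3 SD, cut at about 15% in these data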;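 also: 0% = median of all compound wells on the plate and 100% = blocking peptide control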
ABHD4 inh: inhibitors of mouse ABHD4; Q8VD66; purified mABHD4, FP-Rh probe fluorescence polarization; inhibition, % at 8.92 µM; 370,000 compounds, 0.54% hits;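 active = inhibition exceeding the mean over every tested compound plus 3 SD, cut at about 30% in these data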;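 also: 0% = plate median of compound wells and 100% = S159A mutant with DMSO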
Target sequence (Q8VD66 whole entry, looked up): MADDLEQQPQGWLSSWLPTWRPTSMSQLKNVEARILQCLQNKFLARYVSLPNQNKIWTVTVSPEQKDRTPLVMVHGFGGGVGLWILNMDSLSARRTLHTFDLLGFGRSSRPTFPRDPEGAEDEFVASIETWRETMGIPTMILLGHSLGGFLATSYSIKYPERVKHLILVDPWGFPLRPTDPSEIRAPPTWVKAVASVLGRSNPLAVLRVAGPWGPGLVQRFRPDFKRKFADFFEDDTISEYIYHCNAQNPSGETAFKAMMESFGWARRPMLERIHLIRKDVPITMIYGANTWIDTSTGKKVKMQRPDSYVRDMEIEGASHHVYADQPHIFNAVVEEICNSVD
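Assay system: mABHD4 protein; medium: HEPES pH 7.0, NaCl, Pluronic buffer; dosing: 8.92 µM, single dose; schedule: 45 min + 60 min at 25 °C; signal: FP readout, ex 525 nm / em 598 nm; read-out: normalized percent inhibition of probe labeling; repeats: single replicate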
BSA probe FL: interferes with TAMRA-BSA probe, flagging TCR-CD3 hits; TAMRA-labeled BSA probe fluorescence counterscreen; inhibition, % at 9.4 µM; 1,200 compounds, 10% hits; shares compounds with TCR CD3 inh; in the data active = inhibition above about 23%;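 also: 0% = buffer low control and 100% = reference high control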
TCR-CD3 inh conf: confirmation of human TCR-CD3 interaction inhibitors | 1,200 compounds, 48% hits | AID 652036 | shares compounds with TCR CD3 inh | TAMRA-labeled TCR probe fluorescence binding assay | inhibition, % at 9.4 µM
DDE Tn7 confirm: confirmation of inhibitors of Tn7 binding to human fibrin DD(E); shares compounds with Tn7 DDE FP; FP displacement of TRITC-Tn7 peptide from DD(E); 0% set at plate's compound-well median; inhibition, % at 8.3 µM; 460 compounds, 5% hits; AID 720628;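 active = inhibition above the campaign cutoff, the mean of compounds within control limits plus 3 SD, cut at about 14% in these data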;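 also: 100% = median FP of high control wells holding Aha-Tn7 inhibitor peptide; displacers lower polarization since freed probe rises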
DDE Tn7 FP ctr: counter-screen hit for Tn7 peptide-fibrin DD(E) binding disruption. shares compounds with Tn7 DDE FP. TRITC-Tn7 probe displacement, fluorescence polarization. inhibition, % at 8.3 µM. 460 compounds, 3% hits. AID 720633;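 active = inhibition above the cutoff, the mean of compounds lying between the control bounds plus 3 SD of those compounds, cut at about 17% in these data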;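 also: 0% = median of compound sample wells and 100% = excess unlabeled Aha-Tn7 peptide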
DDE Tn6 FP ctr: counter-screen hit for Tn6 peptide-fibrin DD(E) binding disruption; TRITC-Tn6 fluorescence polarization displacement; 0% = median of compound wells, not DMSO; shares compounds with DDE Tn6 FP inh; inhibition, % at 8.3 µM; 680 compounds, 2% hits; AID 720621;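 active = inhibition above the mean of test compounds lying between the control limits plus 3 SD of those, cut at about 14% in these data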;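 also: 0% = median of compound wells and 100% = wells with Aha-Tn7 blocking peptide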
Tn6 DDE conf: DD(E)-Tn6 binding inhibition, FP confirmation | shares compounds with DDE Tn6 FP inh | FP displacement of TRITC-Tn6 peptide from DD(E); 0% = per-plate median of test wells | inhibition, % at 8.3 µM | 680 compounds, 10% hits | AID 720631;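 active = inhibition above the mean of compounds lying within the control limits plus 3 SD, cut at about 16% in these data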;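 also: 100% = high control wells holding a competing inhibitor peptide at 10 µM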
mABHD4 conf: confirmation of mouse ABHD4 inhibitors; purified mABHD4, FP-Rh probe fluorescence polarization; inhibition, % at 8.92 µM; 1,800 compounds, 55% hits; shares compounds with ABHD4 inh;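 active = mean inhibition across replicates above the hit cutoff set in the primary screen, cut at about 30% in these data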;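 also: 0% = wild-type ABHD4 with DMSO and 100% = catalytically dead S159A mutant with DMSO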
SIAE inh conf: human SIAE inhibition, confirmation; SIAE FP-Rh activity-based probe, fluorescence polarization; inhibition, % at 9.66 µM; 2,300 compounds, 13% hits; shares compounds with SIAE inh;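 active = mean inhibition of the replicates above the hit cutoff set in the primary screen, cut at about 17% in these data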;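 also: 0% = SIAE with DMSO and probe and 100% = probe without SIAE; inhibitors lower polarization as more probe stays unbound to SIAE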
The depositor's hits bear a star. Compounds with a hit are over-represented: about 1.8% of the library has one in this group of screens. Rule as the data show it, unless noted: active = inhibition above about 19%; inactive = the rest.

O=S(=O)(Nc1ccc(N=Nc2ccccc2)cc1)c1ccccc1 was read as TCR CD3 inh -1.3, SIAE inh 8.4, Tn7 DDE FP -5.0, HTRA1 inh -6.2, DDE Tn6 FP inh -0.2 and ABHD4 inh -33.0.
O=C(O)Cn1nc(-c2ccc(F)cc2)oc1=O was read as TCR CD3 inh -0.1, SIAE inh 15.1, Tn7 DDE FP -5.1, HTRA1 inh 1.0, DDE Tn6 FP inh 1.7 and ABHD4 inh -108.8.
Screening CCCCC1OC2(C)OC(=N)C1(C#N)C(C#N)(C#N)C2c1ccccc1 (stereo not drawn) returned TCR CD3 inh 20.4*, SIAE inh 38.0*, Tn7 DDE FP 3.8, HTRA1 inh 5.5, DDE Tn6 FP inh 14.2, ABHD4 inh 30.1*, BSA probe FL 4.3, TCR-CD3 inh conf 5.8, mABHD4 conf 10.4 and SIAE inh conf 2.1.
`O=C(N/N=C\c1c(O)ccc2ccccc12)c1ccc(O)cc1` gave TCR CD3 inh 28.4*, SIAE inh 27.2*, Tn7 DDE FP 5.3, HTRA1 inh 14.2, DDE Tn6 FP inh -7.7, ABHD4 inh 0.6, BSA probe FL -12.4, TCR-CD3 inh conf 20.9* and SIAE inh conf -47.8.
CCn1c(CSc2nnc(-c3ccncc3)n2CCOC)nc2cc(C(=O)O)ccc21 was read as TCR CD3 inh 31.6*, SIAE inh 18.8*, Tn7 DDE FP 1.9, HTRA1 inh 27.2, DDE Tn6 FP inh 19.1*, ABHD4 inh 13.5, BSA probe FL 160.3*, TCR-CD3 inh conf 108.8*, DDE Tn6 FP ctr -2.1, Tn6 DDE conf 46.7* and SIAE inh conf 38.2*.
For O=C(c1cccc(Br)c1)N1CCCc2ccccc21 the results were TCR CD3 inh 0.7, SIAE inh 0.8, Tn7 DDE FP 0.3, HTRA1 inh 0.3, DDE Tn6 FP inh 0.1 and ABHD4 inh -4.1.
For O=C(N/N=C/c1ccoc1)c1ccccc1O the results were TCR CD3 inh 25.3*, SIAE inh 19.2*, Tn7 DDE FP -5.9, HTRA1 inh 23.9, DDE Tn6 FP inh -2.0, ABHD4 inh 7.8, BSA probe FL -18.8, TCR-CD3 inh conf 14.7 and SIAE inh conf 15.7.
O=C(Nc1ccc(F)cc1F)Nc1csc2ccccc12 was read as TCR CD3 inh -5.0, SIAE inh 4.3, Tn7 DDE FP -6.3, DDE Tn6 FP inh -7.9 and ABHD4 inh -1.1.
Cc1cc2c(c(=O)o1)C(c1ccc([N+](=O)[O-])o1)C(C#N)=C(N)O2 (stereo not drawn) was read as TCR CD3 inh 37.5*, SIAE inh 22.8*, Tn7 DDE FP 7.4, DDE Tn6 FP inh 14.5, ABHD4 inh 32.1*, BSA probe FL 5.0, TCR-CD3 inh conf 10.8, mABHD4 conf -10.9 and SIAE inh conf 0.4.
Screening CC(=O)Nc1ccc(Nc2c3c4c(cccc4n(C)c2=O)C(=O)c2ccccc2-3)cc1 returned TCR CD3 inh 21.4*, SIAE inh 6.1, Tn7 DDE FP 18.6*, HTRA1 inh 20.7, DDE Tn6 FP inh -1.9, ABHD4 inh 30.9*, BSA probe FL 54.9*, TCR-CD3 inh conf 37.3*, DDE Tn7 confirm 11.6, DDE Tn7 FP ctr 7.7 and mABHD4 conf 33.4*.
Screening CCNc1ccccc1CP(=O)(c1ccccc1)c1ccccc1O (stereo not drawn) returned TCR CD3 inh 51.2*, SIAE inh 34.5*, Tn7 DDE FP 9.7, DDE Tn6 FP inh 20.7*, ABHD4 inh 76.8*, BSA probe FL 3.8, TCR-CD3 inh conf 5.2, DDE Tn6 FP ctr 4.1, Tn6 DDE conf -8.9, mABHD4 conf 46.0* and SIAE inh conf 11.5.
Screening CS(=O)(=O)c1ccc(C(=O)Nc2nc(-c3ccco3)c(-c3ccco3)s2)cc1 returned TCR CD3 inh 33.5*, SIAE inh 46.7*, Tn7 DDE FP 0.5, HTRA1 inh 5.1, DDE Tn6 FP inh -10.2, ABHD4 inh 39.7*, BSA probe FL -5.9, TCR-CD3 inh conf 3.5, mABHD4 conf -16.1 and SIAE inh conf 2.7.
For NNC(=O)c1oc2nc(-c3ccco3)cc(-c3ccco3)c2c1N the results were TCR CD3 inh 25.3*, SIAE inh 50.5*, Tn7 DDE FP -1.3, DDE Tn6 FP inh -11.4, ABHD4 inh 21.1, BSA probe FL -1.9, TCR-CD3 inh conf 13.6 and SIAE inh conf 73.9*.
CNc1nc(NCc2ccc(C)cc2C)c2sccc2n1 was read as TCR CD3 inh -6.8, SIAE inh -4.9, Tn7 DDE FP -4.7, DDE Tn6 FP inh 1.2 and ABHD4 inh -1.3.
Screening O=c1ccc2ccccc2c2ccccc12 returned TCR CD3 inh 3.7, SIAE inh -7.8, Tn7 DDE FP 1.6, DDE Tn6 FP inh -1.1 and ABHD4 inh 3.3.
For COc1ccccc1-n1cc([C@@H]2C[C@H]3CN(c4ccccc4)C(=O)[C@]34CCCN24)cn1 the results were TCR CD3 inh -13.9, SIAE inh -29.1, Tn7 DDE FP 2.4, DDE Tn6 FP inh -2.8 and ABHD4 inh -40.3.
For CN1C2C=C3C(C#N)=C(N)C(C#N)(C#N)[C@H](c4c(F)cccc4F)[C@H]3C1CC2 (stereo partly drawn) the results were TCR CD3 inh 10.4, SIAE inh 7.0, Tn7 DDE FP 3.3, HTRA1 inh -1.4, DDE Tn6 FP inh -3.5 and ABHD4 inh 15.6.

Assay outcomes as filed in PubChem BioAssay.
